pEC50, pKi: −log10 of the molar value. Calls of active or inactive are those of the source. The rule behind the calls is not given here.
What was measured:
[1] = biological target: T1, Alpha-1D adrenergic receptor (Rattus norvegicus, UniProt P23944); experiment: Effective concentration in vitro against rat aorta Alpha-1D adrenergic receptor;* indicates EC50 < 15% at a concentration of 10 uM; assay type: tissue-based
T1 sequence (P23944 whole entry): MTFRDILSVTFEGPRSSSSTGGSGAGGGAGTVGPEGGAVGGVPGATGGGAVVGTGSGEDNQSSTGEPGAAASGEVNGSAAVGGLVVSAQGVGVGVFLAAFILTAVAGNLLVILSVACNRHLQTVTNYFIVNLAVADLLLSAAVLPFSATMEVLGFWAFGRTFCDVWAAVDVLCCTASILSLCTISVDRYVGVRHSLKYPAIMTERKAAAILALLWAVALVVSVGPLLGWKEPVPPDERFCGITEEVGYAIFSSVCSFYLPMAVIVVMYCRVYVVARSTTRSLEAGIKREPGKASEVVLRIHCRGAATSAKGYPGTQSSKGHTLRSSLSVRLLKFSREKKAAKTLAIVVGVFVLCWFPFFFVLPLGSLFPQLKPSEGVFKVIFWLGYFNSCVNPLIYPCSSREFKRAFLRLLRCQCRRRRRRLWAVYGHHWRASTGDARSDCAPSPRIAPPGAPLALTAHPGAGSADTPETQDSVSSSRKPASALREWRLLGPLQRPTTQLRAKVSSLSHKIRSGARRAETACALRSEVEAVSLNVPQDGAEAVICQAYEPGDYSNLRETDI

Rattus norvegicus [2] = species: Rattus norvegicus; experiment: In vitro percent efficacy of compound was tested in rat spleen; assay type: functional
Rattus norvegicus [3] = species: Rattus norvegicus; experiment: (§1) In vitro percent efficacy of compound was tested in rat aorta; assay type: functional
[4] = biological target: T2, Alpha-1B adrenergic receptor (Rattus norvegicus, UniProt P15823); experiment: Effective concentration in vitro against rat spleen Alpha-1B adrenergic receptor indicates EC50 < 15% at a concentration of 10 uM; assay type: tissue-based
T2 sequence (P15823 whole entry): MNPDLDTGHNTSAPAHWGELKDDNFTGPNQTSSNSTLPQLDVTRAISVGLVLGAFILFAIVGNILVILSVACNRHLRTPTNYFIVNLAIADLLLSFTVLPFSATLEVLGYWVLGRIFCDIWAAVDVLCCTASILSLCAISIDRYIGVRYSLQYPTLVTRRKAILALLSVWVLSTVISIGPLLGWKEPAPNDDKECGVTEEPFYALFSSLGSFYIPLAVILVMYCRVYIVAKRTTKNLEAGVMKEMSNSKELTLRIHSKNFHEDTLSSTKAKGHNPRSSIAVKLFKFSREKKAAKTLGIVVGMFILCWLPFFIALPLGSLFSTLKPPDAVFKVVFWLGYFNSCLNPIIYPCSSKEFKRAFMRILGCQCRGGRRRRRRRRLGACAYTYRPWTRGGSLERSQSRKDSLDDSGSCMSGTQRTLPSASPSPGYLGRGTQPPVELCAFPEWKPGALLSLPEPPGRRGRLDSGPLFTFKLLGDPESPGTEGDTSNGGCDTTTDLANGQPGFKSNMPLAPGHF

[5] = biological target: T3, Alpha-1B adrenergic receptor (Mesocricetus auratus, UniProt P18841); experiment: Binding affinity towards hamster cloned Alpha-1B adrenergic receptor; value ranges from (6.2 -7.7); set-up: species or system Cricetulus griseus
T3 sequence (P18841 whole entry): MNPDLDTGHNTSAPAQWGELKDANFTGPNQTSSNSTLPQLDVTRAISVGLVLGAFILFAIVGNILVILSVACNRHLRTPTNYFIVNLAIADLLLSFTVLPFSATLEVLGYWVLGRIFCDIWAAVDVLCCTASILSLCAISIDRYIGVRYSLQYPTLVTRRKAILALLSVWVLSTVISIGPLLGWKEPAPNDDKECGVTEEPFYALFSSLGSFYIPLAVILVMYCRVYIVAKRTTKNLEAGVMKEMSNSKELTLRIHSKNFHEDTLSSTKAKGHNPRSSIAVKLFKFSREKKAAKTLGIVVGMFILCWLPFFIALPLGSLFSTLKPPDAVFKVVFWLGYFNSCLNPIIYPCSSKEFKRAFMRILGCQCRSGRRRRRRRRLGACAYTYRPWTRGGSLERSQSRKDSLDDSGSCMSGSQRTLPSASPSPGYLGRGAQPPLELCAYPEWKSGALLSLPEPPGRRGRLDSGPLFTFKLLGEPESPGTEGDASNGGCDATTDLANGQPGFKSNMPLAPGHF

Canis familiaris [6] = experiment: Dose corresponding to a 5 mmHg increase in Intraurethral pressure (IUP) was determined in vivo in isoflurane anesthetized female beagles; assay type: functional, Canis lupus familiaris, Beagle
Method in brief: (§2)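 Female beagles under isoflurane anesthesia; MAP by chronically implanted telemetry transducer/transmitter, IUP by urethral catheter, recorded simultaneously. Increasing iv doses given; maximal effect of each dose taken within 1 min of dosing. Doses giving 5 mmHg IUP rise (IUP ED5) and 20 mmHg MAP rise (MAP ED20) calculated, nmol/kg, mean ± SEM, n ≥ 4.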

Oryctolagus cuniculus = species: Oryctolagus cuniculus; experiment: In vitro percent efficacy of compound was tested in rabbit urethra; assay type: functional
[7] = biological target: T1, Alpha-1D adrenergic receptor; experiment: Binding affinity towards rat cloned Alpha-1D adrenergic receptor; value ranges from (1.5 - 1.9)
Canis familiaris [8] = experiment: Dose corresponding to a 20 mmHg increase in mean arterial pressure (MAP) was determined in vivo in isoflurane anesthetized female beagles; assay type: functional, Canis lupus familiaris, Beagle, Artery; method in brief: as §2
[9] = biological target: T4, Alpha-1A adrenergic receptor (Rattus norvegicus, UniProt P43140); experiment: Binding affinity towards rat submaxillary gland Alpha-1 adrenergic receptor; value ranges from (1.6 -2.5)
T4 sequence (P43140 whole entry): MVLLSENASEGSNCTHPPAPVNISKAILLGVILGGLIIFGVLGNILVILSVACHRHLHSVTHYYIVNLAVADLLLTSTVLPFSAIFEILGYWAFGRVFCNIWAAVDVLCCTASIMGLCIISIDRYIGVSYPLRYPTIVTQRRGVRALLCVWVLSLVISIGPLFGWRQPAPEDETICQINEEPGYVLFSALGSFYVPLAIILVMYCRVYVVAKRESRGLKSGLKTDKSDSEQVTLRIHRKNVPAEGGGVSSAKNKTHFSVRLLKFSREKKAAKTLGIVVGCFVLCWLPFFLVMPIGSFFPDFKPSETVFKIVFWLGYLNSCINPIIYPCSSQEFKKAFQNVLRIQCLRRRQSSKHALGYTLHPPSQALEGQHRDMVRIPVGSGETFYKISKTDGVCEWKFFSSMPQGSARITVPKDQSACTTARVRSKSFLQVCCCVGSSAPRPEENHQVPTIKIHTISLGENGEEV

[10] = biological target: T3, Alpha-1B adrenergic receptor; experiment: Binding affinity towards hamster cloned Alpha-1B adrenergic receptor mean;value ranges from( 6.4 -14); set-up: species or system Cricetulus griseus
[11] = biological target: T4, Alpha-1A adrenergic receptor; experiment: Binding affinity towards rat submaxillary gland Alpha-1 adrenergic receptor; value ranges from (6.2 - 15)
Rattus norvegicus [12] = species: Rattus norvegicus; experiment: In vitro percent efficacy of compound was tested rat spleen; assay type: functional
[13] = biological target: T1, Alpha-1D adrenergic receptor; experiment: Binding affinity towards rat cloned Alpha-1D adrenergic receptor; value ranges from (5.5 -13)
[14] = biological target: T5, Alpha-1B adrenergic receptor (Rattus norvegicus) (UniProt P15823); experiment: Effective concentration in vitro against rat spleen Alpha-1B adrenergic receptor (EC50 < 15%) at a concentration of 10 uM; NA is not active; assay type: tissue-based
T5 sequence (whole entry): T2 sequence (P15823 whole entry)

[15] = biological target: T2, Alpha-1B adrenergic receptor; experiment: Antagonistic activity against Alpha-1B adrenergic receptor determined using phenylephrine challenge in rat spleen isolated tissues.; assay type: functional, tissue-based; conditions: read-out: pA2 (converted)
[16] = biological target: T4, Alpha-1A adrenergic receptor; experiment: Binding affinity towards rat submaxillary gland Alpha-1 adrenergic receptor; value ranges from (0.12 - 0.15)
[17] = biological target: T1, Alpha-1D adrenergic receptor; experiment: Antagonistic activity against Alpha-1D adrenergic receptor determined using phenylephrine challenge in rat aorta isolated tissues.; assay type: functional, tissue-based; conditions: read-out: pA2 (converted)
Rattus norvegicus [18] = species: Rattus norvegicus; experiment: as §1; assay type: functional; remark: listed apart in the source
Method in brief: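 Isolated tissue contraction: agonist dose–response curves run in rat aorta (α1D) and rat spleen (α1B). Efficacy is the percent response relative to phenylephrine. EC50 is taken as the dose contracting the tissue 50%. Data reported ± SEM.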

[19] = biological target: T1, Alpha-1D adrenergic receptor; experiment: Binding affinity towards rat cloned Alpha-1D adrenergic receptor; value ranges from (1.3 -1.6)
[20] = biological target: T3, Alpha-1B adrenergic receptor; experiment: Binding affinity towards hamster cloned Alpha-1B adrenergic receptor; value ranges from (2.0 -4.4); set-up: species or system Cricetulus griseus

| SMILES | pEC50 [1] | Efficacy (Rattus norvegicus [3]) [%] | pEC50 [4] | ED5 (Canis familiaris [6]) [nM/kg] | Efficacy (Oryctolagus cuniculus) [%] | ED20 (Canis familiaris [8]) [nM/kg] | other results |
| --- | --- | --- | --- | --- | --- | --- | --- |
| COc1ccc(OC)c(C(O)CN)c1 (stereo not drawn) [DESGLYMIDODRINE] | 5.72 | 106 | 4.07 | 205 | 133 | 250 | Efficacy (Rattus norvegicus [2]): 68%; pKi [5]: 5.16; pKi [7]: 5.77; pKi [9]: 5.70 |
| C[C@H](N)[C@H](O)c1ccccc1 [(1R,2S)-PHENYLPROPANOLAMINE] | 4.24 | 91 | 3.55 | 1100 | 68 | 330 | pKi [10]: 5.02; pKi [11]: 5.01; Efficacy (Rattus norvegicus [12]): 34%; pKi [13]: 5.08 |
| CCS(=O)(=O)Nc1cccc(Cc2c[nH]cn2)c1 |  |  |  | 12 | 80 | 80 | NA [14]: inactive; Kb [15]: 3.98 µM; pKi [16]: 6.85; Kb [17]: 0.631 µM |
| CS(=O)(=O)Nc1c(O)ccc2c1CCCC2C1=NCCN1 (stereo not drawn) |  |  |  | 0.16 | 88 | 0.27 | Efficacy (Rattus norvegicus [18]): 100%; pKi [19]: 5.82; pKi [20]: 5.54 |

Source: ChEMBL document CHEMBL1135819, “N-[3-(1H-imidazol-4-ylmethyl)phenyl]ethanesulfonamide (ABT-866, 1),(1) a novel alpha(1)-adrenoceptor ligand with an enhanced in vitro and in vivo profile relative to phenylpropanolamine and midodrine” (J Med Chem, 2002)
